ABCB1 inh: ABCB1 efflux pump inhibitors, primary screen, cell-based, multiplex, flow cytometry, ABCG2 counter-screen | CCRF-Adr cells, JC-1 efflux | inhibition, % at 6.6 µM | 190,000 compounds, 0.067% hits; in the data active means inhibition above about 40%;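 further: 0% = vehicle and 100% = reference inhibitor; higher value means more JC-1 retained so stronger ABCB1 efflux block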
GRK2 inh: compounds blocking aptamer binding on GRK2 – biochemical, human GRK2, bead flow cytometry, HTS, primary screen; Beta-adrenergic receptor kinase 1 (Homo sapiens), P25098; FAM-aptamer displacement from GRK2; inhibition of aptamer binding, % at 10 µM; 330,000 compounds, 0.59% hits; AID 488847, 2010;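 active means inhibition of aptamer binding above 40%, roughly 3 SD of noise, on plates passing a quality check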;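 further: median bead fluorescence of bound FAM aptamer so fluorescent compounds give negative values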
Target sequence (P25098 whole entry, looked up): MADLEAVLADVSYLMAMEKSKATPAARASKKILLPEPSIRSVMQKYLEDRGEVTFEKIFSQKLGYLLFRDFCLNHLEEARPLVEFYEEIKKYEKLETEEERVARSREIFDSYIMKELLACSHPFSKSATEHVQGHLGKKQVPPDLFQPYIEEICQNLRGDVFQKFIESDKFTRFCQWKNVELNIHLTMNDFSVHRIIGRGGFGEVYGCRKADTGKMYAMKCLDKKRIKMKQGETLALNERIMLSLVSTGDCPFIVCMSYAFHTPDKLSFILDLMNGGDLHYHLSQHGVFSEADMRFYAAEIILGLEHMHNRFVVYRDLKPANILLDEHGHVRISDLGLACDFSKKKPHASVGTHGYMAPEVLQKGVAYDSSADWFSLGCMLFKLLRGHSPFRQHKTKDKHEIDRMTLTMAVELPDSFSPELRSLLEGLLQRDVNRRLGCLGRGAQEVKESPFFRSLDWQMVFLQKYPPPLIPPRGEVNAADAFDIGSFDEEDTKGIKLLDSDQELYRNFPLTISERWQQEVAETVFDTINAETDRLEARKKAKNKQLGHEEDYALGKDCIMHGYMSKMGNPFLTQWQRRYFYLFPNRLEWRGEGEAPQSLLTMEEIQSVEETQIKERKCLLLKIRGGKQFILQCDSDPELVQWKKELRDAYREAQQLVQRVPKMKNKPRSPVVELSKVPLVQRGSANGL
ABCG2 inh: ABCG2 efflux pump inhibitors, primary screen, multiplex with ABCB1, IgMXP3 cells, flow cytometry; AID 1325, 2008; 190,000 compounds, 0.1% hits; JC-1 efflux; Broad substrate specificity ATP-binding cassette transporter ABCG2 (Homo sapiens), Q9UNQ0; inhibition, % at 6.6 µM;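 active means inhibition above 80%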;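 further: 0% = DMSO and 100% = nicardipine control wells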
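Times: 10 min at 25 °C | Test system: Two drug-resistant human cell lines, ABCG2 and ABCB1 | Quantity: 3 million cells/mL final, two lines in 1:1 ratio | Signal: Flow cytometry, 530 nm JC-1 signal | Dosing: Compound at 6.6 µM | Controls: Nicardipine and DMSO wells | Reagent: JC-1 as fluorescent efflux pump substrate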
Insulin prom up: insulin promoter activators in MIN6 cells, imaging, high-content screening, mouse beta cells; z-score at 5 µM; 190,000 compounds, 0.3% hits; MIN6 insulin promoter-GFP reporter; hits give high values;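 active means z-score above 3 at 5 µM with at least 500 cells counted in the well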
Tn6 DDE FP: inhibitors of Tn6 peptide binding to fibrin DD(E), primary screen, biochemical, fluorescence polarization, human fibrin, Tn6 probe; Fibrinogen beta chain (Homo sapiens), P02675; Fibrin DD(E) TRITC-Tn6 fluorescence polarization displacement; inhibition, % at 8.3 µM; 370,000 compounds, 0.21% hits;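 active means inhibition above a per-campaign cutoff: mean of compounds within control limits plus 3 SD, cut at about 15% in these data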;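 further: 0% = median of all compound wells on the plate and 100% = blocking peptide control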
Tn7 DDE FP: inhibitors of Tn7 peptide binding to fibrin DD(E), primary screen, biochemical, fluorescence polarization, human fibrin, Tn7 probe | inhibition, % at 8.3 µM | FP displacement of FITC-Tn7 peptide from fibrin DD(E); 0% = median of compound wells per plate | AID 720508, 2013 | Fibrinogen beta chain (Homo sapiens), P02675 | 370,000 compounds, 0.13% hits;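 active means inhibition above the mean of compounds falling within the control limits plus 3 SD of them, cut at about 14% in these data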;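 further: 0% = plate median of compound wells and 100% = 10 µM Aha-Tn7 peptide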
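assay system = human clot-derived fibrin DD(E) complex | quantity = Fibrin-DD(E) at 2 µM final | timing = 10 min preincubation, 3 h with tracer, room temperature | signal = fluorescence polarization | measure = percent inhibition | benchmarks = high control wells with 10 µM unlabelled Aha-Tn7 peptide (full inhibition) | replicates = singlicate testing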
GRK2 CP1: GRK2 aptamer-displacing inhibitors, retest, confirmation, biochemical, cherry pick 1, bead flow cytometry; aptamer displacement, % at 10 µM; AID 504451, 2011; bead-bound GRK2, FAM-aptamer displacement; shares compounds with GRK2 inh; 2,000 compounds, 4% hits;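 active means aptamer displacement above 40%, near three times the noise of non-fluorescent compounds, on plates passing quality checks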;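 further: negative values mostly reflect intrinsic compound fluorescence rather than true enhancement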
Aptamer quench SP: quenches fluorescent RNA aptamer, GRK2 hit artifact; shares compounds with GRK2 inh; Carboxyfluorescein RNA aptamer on beads, flow cytometry quenching; hits give low values; fluorescence response (% of DMSO), % at 10 µM; 2,000 tested, under 10 active; AID 504580;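 active means compounds that quench the bead-bound fluorescent RNA probe, cutting fluorescence to under half of the solvent control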;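 further: counterscreen run without GRK2 so only probe quenching by compound is measured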
GRK2 confirm 2: GRK2 aptamer-displacing inhibitors, hit retest, confirmation, biochemical, cherry pick 2, bead flow cytometry. shares compounds with GRK2 inh. bead-bound GRK2, FAM-aptamer displacement. inhibition of aptamer binding, % at 10 µM. 360 tested, under 10 active. AID 504782, 2011;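 active means inhibition of aptamer binding above 40%, about triple the noise seen with nonglowing compounds, on plates passing quality control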;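 further: negative values mostly come from compounds that fluoresce themselves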
Aptamer quench 2: fluorescence quenching of FAM-labeled RNA aptamer, dose response, artefact control for GRK2 aptamer inhibitor project, biochemical, flow cytometry, cherry pick 2; shares compounds with GRK2 inh; change in fluorescence (kMESF span), kMESF (concentration not given with the values); Streptavidin beads; 25 tested, under 10 active;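 active means compounds quenching the bead-bound labeled aptamer, with fluorescence dropping by more than 37 kMESF over the dose range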
FAM quench SP: counter-screen for GRK2 binding hits: quenchers of fluorescent RNA aptamer. shares compounds with GRK2 inh. carboxyfluorescein RNA aptamer beads, flow cytometry quenching; hits give low values. fluorescence response vs DMSO, % at 10 µM. 360 tested, under 10 active;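 active means response vs DMSO under 50%, meaning signal dropped by over half, treated as fluorescence quencher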;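 further: labelled aptamer on streptavidin beads without GRK2 as a quench counter-screen; 100% = bead fluorescence of DMSO wells and lower means quenching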
Numbers without * were called inactive. Most compounds without a hit are left out; they make up all but 0.99% or so of the library.

For CCOC(=O)Cc1cc(=O)n2[nH]c(C)c(-c3ccc(OC)cc3)c2n1 the results were ABCB1 inh 0, GRK2 inh 71*, ABCG2 inh 0, Insulin prom up 0.03, Tn6 DDE FP -7, Tn7 DDE FP -8, GRK2 CP1 -3 and Aptamer quench SP 99.
Screening CCn1cc(C(=O)NCC(OC)OC)c(=O)c2cc(S(=O)(=O)N3CCOCC3)ccc21 returned GRK2 inh 45*, Tn6 DDE FP -4, Tn7 DDE FP -2, GRK2 CP1 0 and Aptamer quench SP 98.
CCNc1nc(NCC)n2c(SCC(=O)Nc3ccc(NC(C)=O)cc3)nnc2n1 was read as GRK2 inh 31, Tn6 DDE FP -1, Tn7 DDE FP -1, GRK2 confirm 2 0 and FAM quench SP 106.
CCOc1ccc(NC(=O)CN(C)C(=O)COc2cccc3c2OC(C)(C)C3)cc1OCC was read as GRK2 inh 98*, Tn6 DDE FP 4, Tn7 DDE FP 5, GRK2 CP1 0 and Aptamer quench SP 96.
Screening O=C(Nc1ccc(Nc2ccccc2)cc1)c1ccccc1 returned GRK2 inh 100*, Tn6 DDE FP 4, Tn7 DDE FP -5, GRK2 CP1 5 and Aptamer quench SP 93.
`CCOC(=O)N1CCN(C(=O)CS(=O)(=O)c2cn(Cc3ccccc3C)c3ccccc23)CC1` gave ABCB1 inh 2, GRK2 inh 0, ABCG2 inh 0 and Insulin prom up -0.07.
O=C(OCc1cn(Cc2c(F)cccc2F)nn1)N1CCOCC1 was read as Tn6 DDE FP -2 and Tn7 DDE FP 0.
`COc1cc(C)c(NC(=O)COc2cccc3c2OC(C)(C)C3)cc1OC` gave GRK2 inh 41*, GRK2 confirm 2 21 and FAM quench SP 99.
COc1cccc(NC(=O)C2(S(=O)(=O)c3ccc(Cl)cc3)CC2)c1 was read as GRK2 inh 4, Insulin prom up 0.19, Tn6 DDE FP 0, Tn7 DDE FP -2, GRK2 confirm 2 -14 and FAM quench SP 101.
For COC(=O)CCC(=O)Nc1ccc(S(=O)(=O)Nc2cc(OC)nc(OC)n2)cc1 the results were GRK2 inh 38, Tn6 DDE FP 0, Tn7 DDE FP -5, GRK2 CP1 2 and Aptamer quench SP 98.
`Cc1ccc(NC(=O)CCS(=O)(=O)c2ccc(Br)cc2)nc1` gave ABCB1 inh 1, GRK2 inh 0, ABCG2 inh 3, Insulin prom up -0.76, Tn6 DDE FP 1, Tn7 DDE FP 4, GRK2 CP1 1 and Aptamer quench SP 96.
Screening CCCCNC(=O)C1CCCN1C(=O)Nc1cc(C)cc(C)c1 (centres undefined) returned Tn6 DDE FP 6 and Tn7 DDE FP 9.
O=C(NCc1ccccc1Cl)C1CCCN(S(=O)(=O)c2cccc3nonc23)C1 (centres undefined) was read as GRK2 inh 1, Tn6 DDE FP 7, Tn7 DDE FP 1, GRK2 CP1 0 and Aptamer quench SP 96.
`CCCCSCCCNC(=O)c1ccc2c(c1)N(CC)C(=O)c1ccccc1S2=O` (centres undefined) gave GRK2 inh 47*, Tn6 DDE FP 0, Tn7 DDE FP 0, GRK2 confirm 2 9 and FAM quench SP 100.
FC(F)(F)c1cc(CNC2CCC23CCCCC3)ccc1Cl (centres undefined) was read as Tn6 DDE FP -3 and Tn7 DDE FP 2.
Screening Cn1c(SCC(=O)Nc2ccc(C(=O)O)cc2)nnc1-c1ccccn1 returned Tn6 DDE FP 3 and Tn7 DDE FP -5.
For CN(Cc1ccccc1)S(=O)(=O)c1cccc(C(=O)OCc2ccccc2)c1 the results were Tn6 DDE FP -5 and Tn7 DDE FP -2.
O=C(CNc1n[nH]c(=O)[nH]c1=O)N/N=C/c1cccnc1 was read as ABCB1 inh 1, GRK2 inh 1, ABCG2 inh -1, Insulin prom up -0.11, Tn6 DDE FP 0 and Tn7 DDE FP 0.
`O=C(CCCn1c(=S)[nH]c2ccc(Br)cc2c1=O)NCc1ccccn1` gave GRK2 inh 0, Tn6 DDE FP -2 and Tn7 DDE FP -2.
Screening Cc1ccc(C(C)C)c(OCCN(C)C)c1 returned ABCB1 inh 0, GRK2 inh 0, ABCG2 inh -2, Tn6 DDE FP 6 and Tn7 DDE FP 8.
For O=C(Nc1ccccc1)N1CCCN(Cc2ccccc2F)C1 the results were ABCB1 inh 0, GRK2 inh 99*, ABCG2 inh 1, Insulin prom up -0.27, Tn6 DDE FP -3, Tn7 DDE FP 0, GRK2 CP1 1 and Aptamer quench SP 92.
For COc1ccc(-c2csc3nc(-c4ccc(C)cc4)oc(=O)c23)cc1OC the results were ABCB1 inh -1, GRK2 inh 79*, ABCG2 inh -5, Tn6 DDE FP 3, Tn7 DDE FP -3, GRK2 confirm 2 65*, Aptamer quench 2 3.3 and FAM quench SP 101.

Compound activity deposited in PubChem by several laboratories.
